Assay outcomes from PubChem.
The full list was thinned out, with hits kept by preference.
RORa inhibitor – RORA (human) inhibition; P35398; CHO-K1 Gal4-RORA LBD luciferase reporter, luminescence; inhibition, % at 10 µM; 65,000 compounds, 0.43% hits; AID 561;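 active = inhibition above the mean of all tested compounds plus 3 SD, cut at about 52% in these data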;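 note: 0% = RORA-transfected cells with DMSO and 100% = mock-transfected cells lacking RORA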
Target sequence (P35398 whole entry, looked up, the tested form may be a part): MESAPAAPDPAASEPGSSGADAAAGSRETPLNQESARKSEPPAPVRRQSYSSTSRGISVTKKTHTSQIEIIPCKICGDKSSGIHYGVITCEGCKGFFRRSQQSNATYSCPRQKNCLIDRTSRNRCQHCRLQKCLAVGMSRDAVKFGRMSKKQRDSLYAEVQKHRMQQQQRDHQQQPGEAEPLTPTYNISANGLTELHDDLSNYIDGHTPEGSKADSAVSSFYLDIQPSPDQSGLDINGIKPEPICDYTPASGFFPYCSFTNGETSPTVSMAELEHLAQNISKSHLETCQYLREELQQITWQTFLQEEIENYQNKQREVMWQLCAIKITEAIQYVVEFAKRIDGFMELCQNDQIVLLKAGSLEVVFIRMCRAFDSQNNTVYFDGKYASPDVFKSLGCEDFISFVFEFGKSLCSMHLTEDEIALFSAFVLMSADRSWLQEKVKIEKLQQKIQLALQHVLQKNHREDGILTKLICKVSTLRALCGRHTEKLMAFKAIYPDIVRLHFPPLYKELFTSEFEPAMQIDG
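test system = CHO-K1 Gal4-RORA LBD luciferase reporter cells | dosing = 10 µM single point | times = 20 h compound treatment, 37 °C | signal = luciferase luminescence | read-out = % inhibition of basal luciferase versus +RORA/-RORA DMSO controls | benchmarks = mock-transfected cells as 100%, +RORA DMSO cells as 0% | replicates = tested once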
* marks the source's active call; other numbers are inactive results.

SMILES	RORa inhibitor
CN(C)c1ccc(NC(=O)c2ccc(COc3cccc(Cl)c3)o2)cc1	-73
CC(C)(C)NC(=O)CSc1nnc(NC(=O)CCn2cnc3ccccc3c2=O)s1	9
CCc1ccc(S(=O)(=O)NCc2csc(C)n2)s1	-3
CCOC(=O)N1CCC(NC(=O)Cn2ncn3c(cc4sc(CC)cc43)c2=O)CC1	7
Cc1nnc(SCc2ccccc2Cl)n1CC1CCCO1 (stereo unspecified)	6
COc1ccc(OC(C)C(=O)N2CCc3ccccc3C2)cc1 (stereo unspecified)	15
COc1cc(-c2nnc(SCC(=O)N(Cc3ccccc3)C(C)(C)C)o2)cc(OC)c1OC	-14
O=c1c2[nH]c3ccccc3c2ncn1C1CCCCC1	-61
Cc1ccc(-n2c(CSc3nc(C)cc(C)n3)nnc2SCC(=O)Nc2nccs2)cc1	19
CCOc1ccc(-c2nnc3ccc(SCc4ccc(C(=O)OC)o4)nn23)cc1	-5
Cc1ccc2c(c1)nnn2C1CCN(S(C)(=O)=O)CC1	16
CC(Oc1cc(C(F)(F)F)cc(C(F)(F)F)c1)C(=O)NC(N)=O (stereo unspecified)	8
CCCCNC(=O)CCCn1c(=O)c2ccccc2n(CC(=O)NCCC2=CCCCC2)c1=O	11
Cc1ccc(-n2ncc3c(NCc4ccccc4)ncnc32)cc1	-61
CCN(CC)C(=O)N1CCC(NC(=O)c2ccccc2)CC1	-3
Cc1nn(-c2nc3ccccc3[nH]2)c(N)c1-c1ccccc1	-54
O=C(CCCNS(=O)(=O)c1cccc2nsnc12)NCc1ccc(F)cc1	12
O=C(CN(C1CCCCC1)S(=O)(=O)c1ccc(Cl)cc1)NCCCO	16
FC(F)(F)c1cc(-c2ccccc2)nc(N2CCCCCC2)n1	6
CC1(C)CC(=O)C(C=NCC2CCCO2)=C(O)C1 (stereo unspecified)	0
c1nc(N2CCN(Cc3ccc4c(c3)OCO4)CC2)c2[nH]cnc2n1	22
Brc1cccc(C2CC(c3ccccc3)n3nnnc3N2)c1 (stereo unspecified)	-5
O=C(c1ccc2c(c1)c(=O)oc1ccccc12)N1CCCCC1	-50
CCOC(=O)Cc1csc(NC(=O)CSc2nc3cccnc3n2CC)n1	-2
CCc1ccc(-n2c(O)cnc2Nc2nc(C)cc(C)n2)cc1	-4
SMILES	RORa inhibitor
COc1cccc(NC(=O)Cc2nnc(SCC(=O)c3ccccc3)n2C)c1	3
CC(C)Cn1c(N)c(C(=O)CSc2ccc3c(c2)OCCO3)c(=O)n(C)c1=O	78*
Cn1nnc(NC(=O)CSc2ccc(Cl)cc2)n1	-10
NC(=O)C1CCN(C(=O)CSCc2ccccc2Cl)CC1	-16
COc1ccc(O)c(C(=O)CC(=O)c2ccc(F)cc2)c1	58*
CCn1c(=O)cc(NC2=NCC(C)CN2c2cccc(Cl)c2)n(C)c1=O (stereo unspecified)	0
CCC1CCCCN1C(=O)COC(=O)c1ccc(S(=O)(=O)N2CCOCC2)cc1 (stereo unspecified)	1
CC1(C)NC(=O)N(CC(O)COc2ccc(N3C(=O)c4ccccc4C3=O)cc2)C1=O (stereo unspecified)	-17
Cc1ccc(-c2nsc3c(N4CCC(C(N)=O)CC4)ncnc23)cc1	57*
CCCCC(=O)NCCNc1nc2c(c(=O)n(C)c(=O)n2C)n1Cc1ccc(F)cc1	10
c1ccc(Cn2c(-c3ccco3)nc3nc4ccccc4nc32)cc1	-75
CCOC(=O)C1CCN(c2ncnc3c2cnn3-c2ccc(Cl)cc2)CC1	66*
O=C(Nc1ccc2c(c1)OCO2)C1CCCCN1S(=O)(=O)c1ccc(F)cc1 (stereo unspecified)	8
CCOC(=O)Cn1c(CCC(=O)O)ccc1-c1ccc(F)cc1	17
N#Cc1c(NC(=O)CSc2ncn[nH]2)sc2c1CCCCC2	88*
Cc1cc(NO)nc(-c2ccc(Br)cc2)n1	-59
O=C(/C=C\Nc1ccc2c(c1)OCO2)c1ccccn1	85*
COc1ccc(-c2noc(-c3ccccc3Cl)n2)cc1OC	-82
CC1CCCCC1NS(=O)(=O)c1ccc(S(=O)(=O)N2CCCC2)cc1 (stereo unspecified)	18
CCOC(=O)c1c(C)n(CC(COC(C)=O)OC(C)=O)c2ccc(OC(C)=O)cc12 (stereo unspecified)	20
COc1cc(CSc2nnnn2-c2ccc(C)cc2)cc(OC)c1OC	72*
CCOC(=O)C1CCN(C(=O)Nc2ccccc2Cl)CC1	16
CN(C)CCOC(=O)C1(c2ccccc2)CCOCC1	3
C(=N\n1cnnc1)/c1cccc(Oc2ccccc2)c1	3
c1ccc2nc(-c3nc4ccccc4o3)ccc2c1	58*
SMILES	RORa inhibitor
Cc1ccccc1S(=O)(=O)Cc1ccc(C(=O)NCCCOC(C)C)o1	17
COC(=O)C1=C(CN2CCCc3ccccc32)NC(=O)NC1c1ccc(F)cc1 (stereo unspecified)	78*
Cc1nc2ncnn2c(C)c1CCC(=O)Nc1ccc(S(=O)(=O)N2CCCCCC2)cc1	-10
CCCCC(=O)Nc1ccc(NC(=O)c2cc(OC)c(OC)c(OC)c2)cn1	14
Cc1noc(C)c1C(=O)OCC(=O)c1cc(C)n(Cc2ccccc2Cl)c1C	-49
O=C(Nc1nc(-c2ccccc2)cs1)c1cccs1	-57
COc1ccc(-c2nnc(SCC(=O)NC(C)C)n2CC2CCCO2)cc1OC (stereo unspecified)	-15
Cc1ccc(-c2noc(CCC(=O)NCc3ccc4c(c3)OCO4)n2)cc1	25
CC(C)CCn1nnnc1C(c1ccc(N(C)C)cc1)N1CCN(C(=O)c2ccco2)CC1 (stereo unspecified)	22
O=C(/C=C/Nc1ccc(F)c(Cl)c1)c1ccco1	-63
CCCCN(CCCC)S(=O)(=O)c1ccc(C(=O)Nc2nnc(CSC)o2)cc1	61*
Cc1nnc2c3cnn(-c4ccc(Cl)cc4)c3ncn12	-65
COC(=O)CCP(=O)(O)Cc1ccccc1CP(=O)(O)CCC(=O)OC	0
Cc1cc(NC(=O)c2cc3n(n2)C(C(F)(F)F)CC(c2ccco2)N3)no1 (stereo unspecified)	11
Cc1cccc(-n2ncc3c(NCCCO)ncnc32)c1	-83
COc1ccc2c(c1)sc1nc(-c3ccccc3)cn12	92*
CC(NC(=O)Nc1nnc(C(F)(F)F)s1)(C(F)(F)F)C(F)(F)F	94*
CCCn1c(C)cc(C(=O)CN2C(=O)c3ccccc3C2=O)c1C	-55
CCOc1ccc(-c2cc(CCCC(=O)Nc3cccc(OC)c3)no2)cc1	45
COc1ccc2c(-c3ccccc3)cc3nnnn3c2c1	0
COc1cccc(C2/C(=C(/O)c3ccccc3)C(=O)C(=O)N2CCCC(=O)O)c1 (stereo unspecified)	6
Cc1cccn2cc(-c3ccccc3)nc12	-76
COc1ccc2cc3c(N)c(C(=O)N4CCCC4)sc3nc2c1	8
Cc1ccc(-c2nnc(Nc3ccccc3)o2)cc1	61*
O=C(Nc1ccc(S(=O)(=O)N2CCCC2)cc1)c1ccc(CN2CCOCC2)cc1	20
SMILES	RORa inhibitor
O=C(NC1CCN(Cc2ccccc2)CC1)C1CCCN(S(=O)(=O)c2cccc3nonc23)C1 (stereo unspecified)	9
COCCn1c(SCC(=O)Nc2cccc(C)c2)nnc1C(C)C	-26
CCOC(=O)C1=C(C)NC(=O)NC1c1ccc(NC(C)=O)cc1 (stereo unspecified)	-3
CCOCC(=O)Nc1nnc(C2CCCCC2)s1	-50
O=C(Nc1ccc(N2CCOCC2)cc1)c1cnsn1	69*
COc1ccc(-c2nc(CS(=O)CC(=O)NCc3ccco3)c(C)o2)cc1 (stereo unspecified)	-13
CCOc1ncccc1C(=O)OCC(=O)Nc1cc(C(=O)OC)ccc1C(=O)OC	-26
COc1ccc(C(O)P(=O)(O)CCc2ccccc2)cc1 (stereo unspecified)	-52
Cn1c(=O)c2c(nc(N3CCCCC3)n2CCSc2nc3ccccc3s2)n(C)c1=O	0
COc1ccc(-n2ncc3c(N(C)C4CCCCC4)ncnc32)cc1	76*
CCCOc1ccccc1C1CC(=O)Nc2cc3c(cc21)OCCO3 (stereo unspecified)	60*
O=C(Nc1ccc(N2CCOCC2)c(Cl)c1)c1ccc(Br)o1	-55
